Source: ChEMBL document CHEMBL1122567, “Conformationally restricted congeners of dopamine derived from octahydrobenzo[g]quinoline and octahydrobenzo[f]quinoline” (J Med Chem, 1984)
Active and inactive are the calls of the source. The calls are words filed in the database; no cut-off is given here.

Legend:
Felis catus [1] = experiment: Compound was evaluated for the inhibition of the cardioaccelerator nerve of the cat at a dose 4 umol/kg (n = 3); type: functional
Outline: (§1)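 Cats were anaesthetised with pentobarbital sodium (30 mg/kg) injected into the thoracic cavity. The right cardioaccelerator nerve was isolated and stimulated through bipolar platinum electrodes at 2 Hz, 2-ms pulses and supramaximal voltage, usually for 30 s. Arterial pressure was recorded from the right femoral artery, and heart rate by cardiotachometer. The highest dose tested was 4 µmol/kg, with n = 3.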

Rattus norvegicus [2] = organism: Rattus norvegicus; experiment: Compound was evaluated for inhibition of binding of [3H]spiroperidol to rat caudate tissue.; type: functional, organism-based
Felis catus [3] = experiment: Compound was evaluated for the inhibition of the cardioaccelerator nerve of the cat at a dose 4 umol/kg; type: functional; outline: as §1
Rattus norvegicus [4] = organism: Rattus norvegicus; experiment: Compound was evaluated for inhibition of binding of [3H]dopamine to rat caudate tissue.; type: functional, organism-based
Felis catus [5] = experiment: Compound was evaluated for the inhibition of the cardioaccelerator nerve of the cat; I - inactive at a dose 4 umol/kg (n = 3); type: functional, organism-based; outline: as §1

| Structure (SMILES) | ED50 (Felis catus [1]) [µmol/kg] | IC50 (Rattus norvegicus [2]) [nM] | ED50 (Felis catus [3]) [µmol/kg] | IC50 (Rattus norvegicus [4]) [nM] | ED50 (Felis catus [5]) |
| --- | --- | --- | --- | --- | --- |
| CN1CCc2cccc3c2[C@H]1Cc1ccc(O)c(O)c1-3 [APOMORPHINE] | 0.022 | 1100 | – | – | – |
| CCN1CCC[C@H]2c3cc(O)cc(O)c3CC[C@H]21 | – | 10000 | > 4 | 430 | – |
| CCCN1CCC[C@@H]2Cc3c(O)cc(O)cc3C[C@H]21 | 1.74 | 15000 | – | 370 | – |
| Oc1cc(O)c2c(c1)C[C@H]1NCCC[C@@H]1C2 | – | 264000 | – | 12800 | inactive |
| CCCN1CCC[C@@H]2c3cc(O)cc(O)c3CC[C@H]21 | 0.0047 | 1000 | – | 40 | – |
| Oc1cc(O)c2c(c1)[C@@H]1CCCN[C@H]1CC2 | – | 25000 | – | 1000 | – |
| CCN1CCC[C@@H]2c3cc(O)cc(O)c3CC[C@H]21 | 0.0021 | 2400 | – | 90 | – |
| CCCN1CCC[C@H]2c3cc(O)cc(O)c3CC[C@H]21 | – | 11000 | > 4 | 1700 | – |
| CCN1CCC[C@@H]2Cc3c(O)cc(O)cc3C[C@H]21 | – | 32000 | – | 440 | inactive |
| Oc1cc(O)c2c(c1)[C@@H]1CCCN[C@@H]1CC2 | – | 113000 | – | 11100 | – |
